We go through 30 compounds from ChEMBL document CHEMBL4152289, “Novel 8-nitroquinolin-2(1H)-ones as NTR-bioactivated antikinetoplastid molecules: Synthesis, electrochemical and SAR study” (Eur J Med Chem, 2018).

A short description of data set [1]: Electrochemical behavior of the compound assessed as redox potential corrected toward normal hydrogen electrode at 10^-3 mol/L by cyclic voltammetry. To be noted: 1000 µM.
For the next data set, the system named is Leishmania infantum. The experiment in a line: microbe, parasite or virus in culture. The class given is functional, organism-based. The conditions noted are these: MHOM/MA/67/ITMAP-263, 48 h.
The subject of data set [2] is Trypanosoma brucei brucei. The experiment in a line: Antitrypanosomal activity against trypomastigote stage of Trypanosoma brucei brucei AnTat 1.9 assessed as decrease in parasite viability after 69 hrs by Alamar Blue assay. The conditions noted are these: AnTat 1.9, 69 h. The class given is functional, organism-based. In general terms: The colour change of resazurin is a common sign of viable cells or microbes.

The next data set deals with HepG2. Briefly: Cytotoxicity against human HepG2 cells assessed as decrease in cell viability after 72 hrs by MTT assay. To be noted: hepg2, 72 h. For orientation: Tetrazolium assays rely on reduction of a dye to a coloured formazan, in cell work by metabolically active cells.
For the next data set, the system named is THP-1. The experiment in a line: Cytotoxicity against human THP1 cells assessed as decrease in cell viability after 72 hrs by MTT assay. To be noted: thp-1, 72 h. Type of data set: cell-based. The procedure, abridged:
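PMA-differentiated THP-1 (50 ng/mL final), 10⁶ cells/mL in complete RPMI, 48 h. Compounds in DMSO (<0.5% v/v) for 72 h at 37 °C. MTT 0.5 mg/mL for 2 h, formazan dissolved in DMSO, A570 with 630 nm reference. Viability expressed as percent of untreated control; doxorubicin as positive control; 50% cytotoxic concentration from dose–response curve.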

The test system of a further data set is Leishmania donovani. The experiment in a line: Antileishmanial activity against amastigote stage of Leishmania donovani MHOM/IN/00/DEVI infected in human THP1 cells assessed as inhibition of parasite infection after 120 hrs by Giemsa staining-based microscopic method. The conditions noted are these: THP-1, 120 h. Type of data set: functional, organism-based. The procedure, abridged:
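THP-1 cells differentiated with PMA (50 ng/mL final), 48 h at 37 °C, 6% CO2, then infected 10:1 with promastigotes acid-primed 24 h at 27 °C in Schneider 20% FCS pH 5.4. After 24 h, compounds in DMSO (<0.5% v/v) added in duplicate for 120 h. Methanol fixation and Giemsa staining; ≥200 cells counted. IC50 is the concentration halving infected macrophages, nonlinear regression, mean of three independent experiments.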

The target in data set [3] is T1, serum albumin (Homo sapiens, UniProt P02768). The experiment in a line: Binding affinity to human serum albumin after 4 hrs by LC-MS method. The class given is ADME. To be noted: read-out: PB (converted).
T1 sequence (P02768 whole entry): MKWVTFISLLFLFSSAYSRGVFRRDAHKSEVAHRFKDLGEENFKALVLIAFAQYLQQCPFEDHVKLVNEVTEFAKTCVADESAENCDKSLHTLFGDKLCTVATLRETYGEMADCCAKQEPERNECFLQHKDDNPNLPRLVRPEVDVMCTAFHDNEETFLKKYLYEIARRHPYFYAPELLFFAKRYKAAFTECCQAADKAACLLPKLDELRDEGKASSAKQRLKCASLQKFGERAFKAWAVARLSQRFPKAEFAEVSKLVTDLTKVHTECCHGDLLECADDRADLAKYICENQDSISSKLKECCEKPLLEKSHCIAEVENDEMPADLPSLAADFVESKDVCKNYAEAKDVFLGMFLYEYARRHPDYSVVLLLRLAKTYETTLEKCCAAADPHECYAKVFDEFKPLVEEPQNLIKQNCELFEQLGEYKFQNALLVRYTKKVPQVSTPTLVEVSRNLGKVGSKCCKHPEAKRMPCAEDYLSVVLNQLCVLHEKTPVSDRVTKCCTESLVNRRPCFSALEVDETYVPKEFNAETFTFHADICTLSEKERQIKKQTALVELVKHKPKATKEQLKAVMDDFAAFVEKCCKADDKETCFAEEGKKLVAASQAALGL
Another data set has as its target Albumin (Homo sapiens, UniProt P02768). The experiment in a line: (§1) Binding affinity to human serum albumin assessed as fraction unbound after 4 hrs by LC-MS method. Type of data set: ADME. The conditions noted are these: isolated protein, 4 h.
In data set [4] the target is T1, serum albumin. The description is as §1. Type of data set: ADME. To be noted: human serum albumin.

A word on the pIC50: it is the IC50 on a negative log10 scale, so that one unit is a factor of ten. By CC50 is commonly meant the concentration giving 50% cytotoxicity.

pIC50: −log10 of the molar value.

Chain of Albumin (P02768 whole entry): as above

As to `O=[N+]([O-])c1cccc2cccnc12`, in data set [1], the Activity was -0.84 V. The pIC50 in the data set with Leishmania infantum is below 4.00; in data set [2] it was 4.75. Besides, the CC50 with HepG2 is above 100 µM.
For `Oc1ccc2ccccc2n1`, the Activity in data set [1] is reported as -1.86 V. The pIC50 was below 4.00 with Leishmania infantum and below 4.30 in [2]. In addition, the CC50 in the data set with HepG2 is above 100 µM.
Taken in the same sequence, the figures for `O=[N+]([O-])c1cccc2nc(O)ccc12` were -0.67 V, below 4.00, below 4.30 and above 100 µM.
Taken in the same sequence, the figures for `O=[N+]([O-])c1ccc2nc(O)ccc2c1` were -0.82 V, below 4.00, 5.64 and above 100 µM.
Consider `Cn1c(=O)ccc2ccccc21`, for which the pIC50 in the data set on Leishmania infantum was below 4.00; in [2] it was below 4.30. The 50% cytotoxic concentration (CC50) with HepG2 was above 100 µM.
`O=c1cc(Br)c2cccc([N+](=O)[O-])c2[nH]1`: in [1], the Activity is -0.51 V. The pIC50 was 4.69 in the data set on Leishmania infantum and 5.26 in data set [2]. Also, the CC50 with HepG2 came to 60 µM.
In the case of `CC(=O)Nc1ccccc1[N+](=O)[O-]`, the Activity in data set [1] is given as -0.68 V. Besides, the pIC50 with Leishmania infantum was below 4.00; in data set [2], below 4.30. Also, in the data set on HepG2, the CC50 was above 100 µM.
Taken in the same sequence, the figures for `Cc1ccc2ccc(=O)[nH]c2c1[N+](=O)[O-]` were -0.71 V, below 4.00, below 4.30 and above 100 µM.
Taken in the same sequence, the figures for `COc1nc2c([N+](=O)[O-])cccc2cc1Br` were -0.86 V, below 5.21, 6.40 and above 6.2 µM.
With `CC(C)(C)OC(=O)NCCOCCOCCNCc1cc(=O)[nH]c2c([N+](=O)[O-])cccc12`, the pIC50 was below 4.00 in the data set with Leishmania infantum and 5.60 in data set [2]. The CC50 in the data set on HepG2 is above 100 µM.
On to `Nc1ccc2cccnc2c1[N+](=O)[O-]`, for which the Activity in data set [1] is listed as -1.1 V. The pIC50 was below 4.00 in the data set with Leishmania infantum and below 4.30 in data set [2]. Also, the CC50 in the data set on HepG2 was above 100 µM.
For `COc1ccc2ccc(=O)[nH]c2c1[N+](=O)[O-]`, the Activity in data set [1] was -0.75 V. Moreover, the pIC50 was below 4.00 in the data set on Leishmania infantum and below 4.30 in data set [2]. For the same compound, the CC50 with HepG2 is above 100 µM.
For `Cc1cc(=O)[nH]c2c([N+](=O)[O-])cccc12` the same measures were -0.53 V, 4.99, 4.68 and 110 µM.
In the case of `O=c1cnc2cccc([N+](=O)[O-])c2[nH]1`, the Activity in data set [1] was -0.46 V. The figures for the pIC50 (with Leishmania infantum; in data set [2]) were 4.96 and 5.14, respectively. In the data set with HepG2, the CC50 amounted to 125 µM.
For `COc1ccc([N+](=O)[O-])c2[nH]c(=O)ccc12` the same measures were -0.65 V, below 4.00, below 4.30 and above 100 µM.
On to `Nc1cccc2cc(Br)c(=O)[nH]c12`, for which the pIC50 (in the data set with Leishmania infantum; in data set [2]) was below 4.30 throughout. Besides, the CC50 in the data set with HepG2 was above 100 µM.
For `O=c1cc(CO)c2cccc([N+](=O)[O-])c2[nH]1`, the values for the pIC50 (with Leishmania infantum; in [2]) were 4.63 and 4.42, respectively. Moreover, in the data set with HepG2, the CC50 is above 100 µM.
For the compound `Cc1cc([N+](=O)[O-])c2[nH]c(=O)ccc2c1`, the Activity in data set [1] is reported as -0.56 V. The figures for the pIC50 (in the data set on Leishmania infantum; in data set [2]) were 4.64 and 5.68, respectively. In addition, the CC50 in the data set with HepG2 was above 100 µM.
`O=c1[nH]c2c([N+](=O)[O-])cccc2cc1Cl`: the Activity in data set [1] is -0.47 V. In addition, the pIC50 is 4.80 with Leishmania infantum and 5.92 in data set [2]. In the data set on HepG2, the CC50 came to 85 µM.
`NCCOCCOCCNCc1cc(=O)[nH]c2c([N+](=O)[O-])cccc12`: the pIC50 with Leishmania infantum is below 4.00; in [2] it was 5.12. In the data set on HepG2, the CC50 was above 100 µM.
Take `CC(=O)Nc1ccc2cccnc2c1[N+](=O)[O-]`: the Activity in data set [1] is recorded as -0.86 V. Besides, the pIC50 in the data set on Leishmania infantum was below 4.00; in data set [2], 4.97. Further, in the data set on HepG2, the CC50 is above 100 µM.
For `COc1cc([N+](=O)[O-])c2[nH]c(=O)ccc2c1` the same measures were -0.58 V, below 4.00, below 4.30 and above 100 µM.
For `Cc1ccc([N+](=O)[O-])c2[nH]c(=O)ccc12`, the Activity in [1] is on record as -0.58 V. In addition, the pIC50 with Leishmania infantum was 4.60; in data set [2], 4.54. Further, the CC50 in the data set with HepG2 is above 100 µM.
For `C[C@@H]1[C@H](O)[C@@H](C)/C=C/C=C/C=C/C=C/C=C/C=C/C=C/[C@H](O[C@@H]2O[C@H](C)[C@@H](O)[C@H](N)[C@@H]2O)C[C@@H]2O[C@](O)(C[C@@H](O)C[C@@H](O)[C@H](O)CC[C@@H](O)C[C@@H](O)CC(=O)O[C@H]1C)C[C@H](O)[C@H]2C(=O)O` [AMPHOTERICIN B], the pIC50 in the data set with Leishmania infantum is 7.22; in the data set on Leishmania donovani, 6.40. Further, the CC50 in the data set on THP-1 is 3.6 µM.
Consider `NC(=O)N1c2ccccc2C=Cc2ccccc21` [CARBAMAZEPINE], for which the fraction unbound at 4 h at serum albumin [3] and at serum albumin [4] was 0.276 throughout. Moreover, the logFu at Albumin is given as -0.56.
Turning to `NCCC[C@](N)(C(=O)O)C(F)F` [EFLORNITHINE, (S)-], the pIC50 in data set [2] was 4.80. Besides, in the data set with HepG2, the CC50 is above 100 µM.
Take `CSc1ccc(OCc2ncc([N+](=O)[O-])n2C)cc1` [FEXINIDAZOLE]: the pIC50 is 5.47 in the data set on Leishmania infantum, 6.40 in data set [2] and below 4.30 in the data set with Leishmania donovani. In addition, the CC50 was above 200 µM in the data set on HepG2 and above 62.5 µM in the data set with THP-1.
For `CCCCCCCCCCCCCCCCOP(=O)([O-])OCC[N+](C)(C)C` [MILTEFOSINE], the pIC50 with Leishmania infantum is 6.10; in the data set on Leishmania donovani it was 5.27. In the data set with THP-1, the CC50 is above 40 µM.
Consider `O=[N+]([O-])c1ccccc1` [NITROBENZENE], for which the Activity in data set [1] was -0.85 V. Moreover, the pIC50 with Leishmania infantum was below 4.00; in data set [2], below 4.30. For the same compound, in the data set on HepG2, the CC50 was above 100 µM.
In the case of `Cc1ccc(C(=O)Nc2ccc(S(=O)(=O)O)c3cc(S(=O)(=O)O)cc(S(=O)(=O)O)c23)cc1NC(=O)c1cccc(NC(=O)Nc2cccc(C(=O)Nc3cc(C(=O)Nc4ccc(S(=O)(=O)O)c5cc(S(=O)(=O)O)cc(S(=O)(=O)O)c45)ccc3C)c2)c1` [SURAMIN], the CC50 with HepG2 is above 100 µM.
